Assay results published in ChEMBL document CHEMBL2375313, “Synthesis, in vitro antitumor evaluation and DNA-binding study of novel tetrahydroquinolines and some derived tricyclic and tetracyclic ring systems” (Eur J Med Chem, 2013).
Converted amounts (≈) assume the structure as drawn. The source made the active and inactive calls. The calls are words filed in the database; no cut-off is given here.

Legend:
HOP-92 = assay: Cytotoxicity against human HOP92 cells assessed as growth inhibition at 10 uM after 48 hrs by sulphorhodamine B assay; assay type: functional; details: HOP-92, 48 h, read-out: GI
Outline: (§1)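 NCI-60 one-dose screen per the NCI Drug Evaluation Branch protocol. Cells given a single 10 µM concentration with 48 h continuous exposure. Growth estimated by sulphorhodamine B protein assay. Result expressed as percentage growth inhibition relative to untreated growth.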

NCI-H23 = assay: Cytotoxicity against human NCI-H23 cells assessed as growth inhibition at 10 uM after 48 hrs by sulphorhodamine B assay; assay type: functional; details: NCI-H23, 48 h, read-out: GI; outline: as §1
[1] = Cytotoxicity against human EKVX cells assessed as growth inhibition at 10 uM after 48 hrs by sulphorhodamine B assay; assay type: functional; details: read-out: GI; outline: as §1
A549 = assay: Cytotoxicity against human A549 cells assessed as growth inhibition at 10 uM after 48 hrs by sulphorhodamine B assay; assay type: functional; details: A549, 48 h, read-out: GI; outline: as §1
[2] = Displacement of methyl green from DNA (unknown origin) after 24 hrs
Outline: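 DNA-methyl green complex was stirred in 0.05 M Tris-HCl pH 7.5 with 7.5 mmol MgSO4 at 37 °C for 24 h. Compound was dried down from EtOH in tubes and the DNA-methyl green solution added. A630 was read initially and after 24 h dark incubation at room temperature, corrected and normalized to untreated complex. IC50 is the concentration giving a 50% absorbance decrease; mean ± SD, n = 6.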

[3] = Binding affinity to DNA (unknown origin) at 5 mg/mL by RP-TLC plate analysis
Outline: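 Reversed-phase C18 TLC plates pre-developed in methanol/water 8:2. Compound spotted at origin (5 mg/mL in methanol), then DNA (1 mg/mL in water/methanol 8:2) applied at the same spot. Plates developed in the same eluent; DNA located by anisaldehyde spray (blue). Ethidium bromide as positive control.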

NCI/ADR-RES = assay: Cytotoxicity against human NCI/ADR-RES cells assessed as growth inhibition at 10 uM after 48 hrs by sulphorhodamine B assay; assay type: functional; details: read-out: GI; outline: as §1
SNB-75 = assay: Cytotoxicity against human SNB75 cells assessed as growth inhibition at 10 uM after 48 hrs by sulphorhodamine B assay; assay type: functional; details: SNB-75, 48 h, read-out: GI; outline: as §1
U-251 = assay: Cytotoxicity against human U251 cells assessed as growth inhibition at 10 uM after 48 hrs by sulphorhodamine B assay; assay type: functional; details: U-251, 48 h, read-out: GI; outline: as §1
SNB-19 = assay: Cytotoxicity against human SNB19 cells assessed as growth inhibition at 10 uM after 48 hrs by sulphorhodamine B assay; assay type: functional; details: SNB-19, 48 h, read-out: GI; outline: as §1
SF-295 = assay: Cytotoxicity against human SF295 cells assessed as growth inhibition at 10 uM after 48 hrs by sulphorhodamine B assay; assay type: functional; details: SF-295, 48 h, read-out: GI; outline: as §1
DU-145 = assay: Cytotoxicity against human DU145 cells assessed as growth inhibition at 10 uM after 48 hrs by sulphorhodamine B assay; assay type: functional; details: DU-145, 48 h, read-out: GI; outline: as §1
SF-268 = assay: Cytotoxicity against human SF268 cells assessed as growth inhibition at 10 uM after 48 hrs by sulphorhodamine B assay; assay type: functional; details: SF-268, 48 h, read-out: GI; outline: as §1
PC-3 = assay: Cytotoxicity against human PC3 cells assessed as growth inhibition at 10 uM after 48 hrs by sulphorhodamine B assay; assay type: functional; details: PC-3, 48 h, read-out: GI; outline: as §1
UACC-62 = assay: Cytotoxicity against human UACC62 cells assessed as growth inhibition at 10 uM after 48 hrs by sulphorhodamine B assay; assay type: functional; details: UACC-62, 48 h, read-out: GI; outline: as §1
SK-MEL-2 = assay: Cytotoxicity against human SK-MEL-2 cells assessed as growth inhibition at 10 uM after 48 hrs by sulphorhodamine B assay; assay type: functional; details: SK-MEL-2, 48 h, read-out: GI; outline: as §1
SK-MEL-5 = assay: Cytotoxicity against human SK-MEL-5 cells assessed as growth inhibition at 10 uM after 48 hrs by sulphorhodamine B assay; assay type: functional; details: SK-MEL-5, 48 h, read-out: GI; outline: as §1
M14 = assay: Cytotoxicity against human M14 cells assessed as growth inhibition at 10 uM after 48 hrs by sulphorhodamine B assay; assay type: functional; details: M14, 48 h, read-out: GI; outline: as §1
LOX IMVI = assay: Cytotoxicity against human LOXIMVI cells assessed as growth inhibition at 10 uM after 48 hrs by sulphorhodamine B assay; assay type: functional; details: read-out: GI; outline: as §1
UO-31 = assay: Cytotoxicity against human UO31 cells assessed as growth inhibition at 10 uM after 48 hrs by sulphorhodamine B assay; assay type: functional; details: UO-31, 48 h, read-out: GI; outline: as §1
CAKI-1 = assay: Cytotoxicity against human Caki1 cells assessed as growth inhibition at 10 uM after 48 hrs by sulphorhodamine B assay; assay type: functional; details: CAKI-1, 48 h, read-out: GI; outline: as §1
RXF 393 = assay: Cytotoxicity against human RXF393 cells assessed as growth inhibition at 10 uM after 48 hrs by sulphorhodamine B assay; assay type: functional; details: RXF 393, 48 h, read-out: GI; outline: as §1
ACHN = assay: Cytotoxicity against human ACHN cells assessed as growth inhibition at 10 uM after 48 hrs by sulphorhodamine B assay; assay type: functional; details: read-out: GI; outline: as §1
SR = assay: Cytotoxicity against human SR cells assessed as growth inhibition at 10 uM after 48 hrs by sulphorhodamine B assay; assay type: functional; details: read-out: GI; outline: as §1
A498 = assay: Cytotoxicity against human A498 cells assessed as growth inhibition at 10 uM after 48 hrs by sulphorhodamine B assay; assay type: functional; details: A498, 48 h, read-out: GI; outline: as §1
RPMI-8226 = assay: Cytotoxicity against human RPMI8226 cells assessed as growth inhibition at 10 uM after 48 hrs by sulphorhodamine B assay; assay type: functional; details: RPMI-8226, 48 h, read-out: GI; outline: as §1
MOLT-4 = assay: Cytotoxicity against human MOLT4 cells assessed as growth inhibition at 10 uM after 48 hrs by sulphorhodamine B assay; assay type: functional; details: MOLT-4, 48 h, read-out: GI; outline: as §1
K562 = assay: Cytotoxicity against human K562 cells assessed as growth inhibition at 10 uM after 48 hrs by sulphorhodamine B assay; assay type: functional; details: K562, 48 h, read-out: GI; outline: as §1
HL-60(TB) = assay: Cytotoxicity against human HL-60(TB) cells assessed as growth inhibition at 10 uM after 48 hrs by sulphorhodamine B assay; assay type: functional; details: HL-60, 48 h, read-out: GI
Outline: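 NCI-60 one-dose primary screen run to the Drug Evaluation Branch protocol. Cells are exposed to a single 10 µM concentration for 48 h continuously, and growth is read by SRB protein assay. Data are reported as percent growth of treated cells, expressed as % growth inhibition.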

SK-OV-3 = assay: Cytotoxicity against human SKOV3 cells assessed as growth inhibition at 10 uM after 48 hrs by sulphorhodamine B assay; assay type: functional; details: SK-OV-3, 48 h, read-out: GI; outline: as §1
CCRF-CEM = assay: Cytotoxicity against human CCRF-CEM cells assessed as growth inhibition at 10 uM after 48 hrs by sulphorhodamine B assay; assay type: functional; details: read-out: GI; outline: as §1
OVCAR-5 = assay: Cytotoxicity against human OVCAR5 cells assessed as growth inhibition at 10 uM after 48 hrs by sulphorhodamine B assay; assay type: functional; details: OVCAR-5, 48 h, read-out: GI; outline: as §1
OVCAR-4 = assay: Cytotoxicity against human OVCAR4 cells assessed as growth inhibition at 10 uM after 48 hrs by sulphorhodamine B assay; assay type: functional; details: OVCAR-4, 48 h, read-out: GI; outline: as §1
IGROV-1 = assay: Cytotoxicity against human IGROV1 cells assessed as growth inhibition at 10 uM after 48 hrs by sulphorhodamine B assay; assay type: functional; details: IGROV-1, 48 h, read-out: GI; outline: as §1
T47D = assay: Cytotoxicity against human T47D cells assessed as growth inhibition at 10 uM after 48 hrs by sulphorhodamine B assay; assay type: functional; details: read-out: GI; outline: as §1
Hs-578T = assay: Cytotoxicity against human Hs578T cells assessed as growth inhibition at 10 uM after 48 hrs by sulphorhodamine B assay; assay type: functional; details: read-out: GI; outline: as §1
NCI-H522 = assay: Cytotoxicity against human NCI-H522 cells assessed as growth inhibition at 10 uM after 48 hrs by sulphorhodamine B assay; assay type: functional; details: NCI-H522, 48 h, read-out: GI; outline: as §1
HT-29 = assay: Cytotoxicity against human HT-29 cells assessed as growth inhibition at 10 uM after 48 hrs by sulphorhodamine B assay; assay type: functional; details: HT-29, 48 h, read-out: GI; outline: as §1
MCF7 = assay: Cytotoxicity against human MCF7 cells assessed as growth inhibition at 10 uM after 48 hrs by sulphorhodamine B assay; assay type: functional; details: MCF7, 48 h, read-out: GI; outline: as §1
MDA-MB-435 = assay: Cytotoxicity against human MDA-MB-435 cells assessed as growth inhibition at 10 uM after 48 hrs by sulphorhodamine B assay; assay type: functional; details: MDA-MB-435, 48 h, read-out: GI; outline: as §1
HCT-15 = assay: Cytotoxicity against human HCT15 cells assessed as growth inhibition at 10 uM after 48 hrs by sulphorhodamine B assay; assay type: functional; details: HCT-15, 48 h, read-out: GI; outline: as §1
HCT-116 = assay: Cytotoxicity against human HCT116 cells assessed as growth inhibition at 10 uM after 48 hrs by sulphorhodamine B assay; assay type: functional; details: HCT-116, 48 h, read-out: GI; outline: as §1

Structure (SMILES): CC1CCCc2c1nc1[nH]c(=S)n(-c3ccccc3)c(=N)c1c2-c1ccc(Cl)cc1 (configuration not stated)
- inhibition of growth at 10 µM (HOP-92): 26.2%
- inhibition of growth at 10 µM (NCI-H23): 11.5%
- inhibition of growth at 10 µM [1]: 31%
- inhibition of growth at 10 µM (A549): 18.9%
- IC50 [2]: 0.097 µg/mL (≈ 0.224 µM)
- Activity [3]: Active
- inhibition of growth at 10 µM (NCI/ADR-RES): 11.4%
- inhibition of growth at 10 µM (SNB-75): 13.9%
- inhibition of growth at 10 µM (U-251): 15.2%
- inhibition of growth at 10 µM (SNB-19): < 10%
- inhibition of growth at 10 µM (SF-295): 12.8%
- inhibition of growth at 10 µM (DU-145): 13%
- inhibition of growth at 10 µM (SF-268): < 10%
- inhibition of growth at 10 µM (PC-3): 21%
- inhibition of growth at 10 µM (UACC-62): 25.3%
- inhibition of growth at 10 µM (SK-MEL-2): 11.3%
- inhibition of growth at 10 µM (SK-MEL-5): 12%
- inhibition of growth at 10 µM (M14): 17.3%
- inhibition of growth at 10 µM (LOX IMVI): 13.1%
- inhibition of growth at 10 µM (UO-31): 44.4%
- inhibition of growth at 10 µM (CAKI-1): < 10%
- inhibition of growth at 10 µM (RXF 393): 17.8%
- inhibition of growth at 10 µM (ACHN): 11.3%
- inhibition of growth at 10 µM (SR): < 10%
- inhibition of growth at 10 µM (A498): 25.2%
- inhibition of growth at 10 µM (RPMI-8226): 66%
- inhibition of growth at 10 µM (MOLT-4): 40%
- inhibition of growth at 10 µM (K562): 28.5%
- inhibition of growth at 10 µM (HL-60(TB)): 24.2%
- inhibition of growth at 10 µM (SK-OV-3): 10.4%
- inhibition of growth at 10 µM (CCRF-CEM): 20.7%
- inhibition of growth at 10 µM (OVCAR-5): 14.3%
- inhibition of growth at 10 µM (OVCAR-4): 14.5%
- inhibition of growth at 10 µM (IGROV-1): 33.3%
- inhibition of growth at 10 µM (T47D): 50%
- inhibition of growth at 10 µM (Hs-578T): < 10%
- inhibition of growth at 10 µM (NCI-H522): 31%
- inhibition of growth at 10 µM (HT-29): < 10%
- inhibition of growth at 10 µM (MCF7): < 10%
- inhibition of growth at 10 µM (MDA-MB-435): < 10%
- inhibition of growth at 10 µM (HCT-15): 10%
- inhibition of growth at 10 µM (HCT-116): 34%
